The subject of the first test is Mus musculus. Nature of the test: Compound is tested against sarcoma 180 ascites (S180a) in female CFW mice, and evaluated for the best percent of increase in life span at optimal dose of 320 mg/kg. The test is classed as functional, organism-based. Further details: dose 320 mg/kg. In outline: (§1)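 Female CFW mice (18-25 g) were inoculated ip with 2×10^6 S180a cells on day 0. Single ip dose in 0.5 mL water on day 1, over 6 dose-doublings up to 320 mg/kg, 6 mice per dose. Controls got water; the cisplatin control got 8 mg/kg in 0.15 M NaCl. Run for twice control MST, with survivors counted dead then. %ILS, ≥50% = active.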
On to cis[Pt(NH3)2(N3-cytidinepyridine)Cl]NO3, for which the increase in lifespan (ILS) (commonly the gain in survival time of treated over control animals, in per cent) was 30%.

A further test concerns Mus musculus. In words: Compound is tested against sarcoma 180 ascites (S180a) in female CFW mice, and evaluated for the best percent of increase in life span at optimal dose of 8 mg/kg. The test is classed as functional, organism-based. Further details: dose 8 mg/kg. In outline: as §1
For CISPLATIN, the ILS amounted to 81%.

A further test relates to Mus musculus. Nature of the test: Compound is tested against sarcoma 180 ascites (S180a) in female CFW mice, and evaluated for the best percent of increase in life span at optimal dose of 160 mg/kg. The test is classed as functional, organism-based. Further details: dose 160 mg/kg. An outline of the steps: as §1
With “cis[Pt(NH3)2(N3-1-beta-D-arabinofuranosylcytocin)Cl]NO3.H2O”, the ILS stood at 51%.
cis[Pt(NH3)2(N3-5-methylcytosine)Cl]NO3 gave an ILS of 84%.
Same read-out and setting: in the case of “cis[Pt(NH3)2(N1-hydroxypyridine)Cl]Cl H2O” it was 97%; in that of “cis[Pt(NH3)2(N1-6-methyl-hydroxypyridine)Cl]Cl”, 93%.
Still for that read-out and setting: in the case of cis[Pt(NH3)2(N7-guanosine)Cl]NO3 it was 79%.

For the next test, the system named is Mus musculus. Nature of the test: Compound is tested against sarcoma 180 ascites (S180a) in female CFW mice, and evaluated for the best percent of increase in life span at optimal dose of 40 mg/kg. The test is classed as functional, organism-based. Further details: dose 40 mg/kg. In outline:
as §1
The substance cis[Pt(NH3)2(N1-4-methylpyridine)Cl]Cl returned an increase in lifespan (ILS) of 83%.
The same measure, in the same setting: in the case of cis[Pt(NH3)2(N1-pyridine)Cl]Cl it was 103%; in that of cis[Pt(NH3)2(N1-4-chloropyridine)Cl]Cl, 77%; in that of cis[Pt(NH3)2(N3-1-methylcytosine)Cl]NO3, 73%.

A further test relates to Mus musculus. Nature of the test: Compound is tested against sarcoma 180 ascites (S180a) in female CFW mice, and evaluated for the best percent of increase in life span at optimal dose of 80 mg/kg. The test is classed as functional, organism-based. Further details: dose 80 mg/kg. In outline:
as §1
cis[Pt(NH3)2(N1-pyridine)Cl]Cl came in with an ILS of 26%.
On the same count and under the same terms, in the case of “cis[Pt(NH3)2(N7-2,deoxyguanosine)Cl]NO3; H2O” it was 88%.
On the same count and under the same terms, in the case of cis[Pt(NH3)2(N1-3-hydroxypyridine)Cl]Cl it was 69%; in that of [Pt(NH3)2(N1-pyridine)Cl]Cl, 17%; in that of “cis[Pt(NH3)2(N1-methyl isonicotinate)Cl]Cl”, 31%.
Same read-out and setting: for cis[Pt(NH3)2(N3-2,deoxycytidine)Cl]Cl the value was 85%; for “cis[Pt(NH3)2(N1-6-methoxy-3-hydroxy-hydroxypyridine)Cl]Cl H2O”, 93%; for cis[Pt(NH3)2(N1-cytisine)Cl]Cl, 92%.
For cis[Pt(NH3)2(N1-4-bromopyridine)Cl]Cl, the ILS was determined as 102%.

The record behind these values is ChEMBL document CHEMBL1124674, “Chemical and biological properties of a new series of cis-diammineplatinum(II) antitumor agents containing three nitrogen donors: cis-[Pt(NH3)2(N-donor)Cl]+” (J Med Chem, 1989).
